*1 amine or outer side, *2 acyl side, *3 side chain or, on linkers, in order; H or OH if unused. Where a SMILES comes first, the peptide text is derived from it. Bridges are numbered along the chain shown (N, C = ends). [ ]: non-standard residue; d: D form. The star is where a group is joined. oXylylene = c1ccc(C[*:2])c(C[*:1])c1; Pent4ynoyl = C#CCCC(=O)*
Assays:
[1] = test system: HeLa cells stably expressing GFP-LC3; assay: GFP-LC3 puncta assay of autophagic flux, with and without bafilomycin A1; format: cell-based
In short: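 HeLa cells stably expressing GFP-LC3 were given peptide for 2 h in serum-free Opti-MEM acidified with 0.15% (v/v) 6 N HCl, with or without bafilomycin A1. Cells were fixed in 2% PFA in PBS and GFP-LC3 puncta per cell were counted by fluorescence microscopy, with ≥100 cells per sample. Triplicate samples, mean ± SEM, t test versus DMSO; ≥3 independent experiments.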

HeLa-Htt103Q cells = assay: Htt103Q aggregate assay, cellular model of Huntington's disease; format: cell-based; conditions: HeLa cells expressing CFP-htt103Q, 20 μM peptide, aggregates <1 μm
In short: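 HeLa cells expressing CFP-Htt103Q were treated with peptide, then fixed in 2% PFA in PBS. An observer blinded to condition counted CFP-positive aggregates <1 μm by fluorescence microscopy. Scores were the percentage of cells carrying small aggregates and the number of small aggregates per cell.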

[2] = Solubility as observed by the authors; format: physicochemical

## C#CCCC(=O)N[C@H](C(=O)N[C@@H]1CSCc2ccccc2CSC[C@H](C(=O)N[C@@H](Cc2ccccc2)C(=O)N[C@@H](Cc2c[nH]cn2)C(=O)N[C@H](C(=O)N[C@@H](Cc2c[nH]c3ccccc23)C(=O)N[C@@H](Cc2c[nH]cn2)C(N)=O)[C@@H](C)CC)NC(=O)[C@H](C)NC(=O)[C@H](CC(N)=O)NC1=O)C(C)C [DD5-o] (Pent4ynoyl-V[dC]NA[dC]FHIWH-NH2; linker 2-5 via oXylylene)
[1]; 10 μM peptide, 2 h
  extent of autophagy induction relative to Tat-Beclin 1 (GFP-LC3 puncta): slightly less activity than Tat-Beclin 1
[1]; peptide 2 h plus bafilomycin A1
  change in GFP-LC3 puncta upon cotreatment with Baf A1: further increase in GFP-LC3 puncta
HeLa-Htt103Q cells
  number of small htt103Q aggregates observed per cell: significant decrease
  percentage of cells that have small htt103Q aggregates: significant decrease
[2]; judged for 2D-NMR experiments
  solubility in water: not soluble enough in water for 2D-NMR experiments

## (HT)-VcNAcFHIWH (sidechain bridge or staple) [HT-DD5-o]
[2]; medium not stated, N-terminal tag attached to DD5-o
  solubility compared with DD5-o: equally soluble as DD5-o
